Where two headings read alike, the source gives them in different places. Marks after values point to notes of the source that are not given here.
Columns and labels:
α4β2 nAChR = α4β2 nAChR (Rattus norvegicus, UniProt P09483+P12390); experiment: [3H]epibatidine binding assay; conditions: ratio of Ki values
mice [1] = conditions: mouse, cited from earlier work
mice [2] = conditions: mouse, cited from earlier work; remark: listed apart in the source
mice [3] = conditions: mouse, cited from earlier work; remark: listed apart in the source
mice [4] = conditions: mouse, cited from earlier work; remark: listed apart in the source
mice [5] = experiment: antagonism of nicotine-induced antinociception, hot-plate test; format: in vivo, mouse; conditions: for times more potent as an antagonist than varenicline in the hot-plate test: ratio of AD50 values
mice [6] = experiment: tail-flick test; format: in vivo, mouse
Summary of the method: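 D'Amour–Smith tail-flick in mice. Racemic hydrochloride test compound given s.c., with testing 5 min later. %MPE = [(test−control)/(10−control)]×100. 8–12 mice per dose, minimum four doses; ED50 with confidence limits from the dose-response curve.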

mice [7] = experiment: hypothermia; format: in vivo, mouse; conditions: ratio of ED50 values
Summary of the method: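 Mouse rectal temperature read by thermistor probe (inserted 24 mm) and digital thermometer, just before and 30 min after s.c. saline or racemic hydrochloride test compound. Change in temperature calculated for each mouse.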

mice [8] = experiment: hot-plate test; format: in vivo, mouse
Summary of the method: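 Mice in a 10 cm glass cylinder on a 55.0 °C hot plate. Two control latencies, at least 10 min apart, per mouse; normal latency 8–12 sec. Endpoint: jumping or paw licking. Eight mice per dose got racemic hydrochloride test compound s.c. and were tested 5 min later. %MPE = [(test−control)/(40−control)]×100; ED50 from dose-response curve.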

mice [9] = experiment: spontaneous activity; format: in vivo, mouse; conditions: ratio of ED50 values
mice [10] = experiment: antagonism of nicotine-induced antinociception, tail-flick test; format: in vivo; conditions: Mus musculus, sc, read-out: AD50 (µg/kg) tail-flick
mice [11] = conditions: mouse; antagonism of nicotine-induced antinociception; cited from earlier work
mice [12] = conditions: mouse; antagonism of nicotine-induced antinociception; cited from earlier work; remark: listed apart in the source

α4β2 nAChR, sequence (P12390 25-500): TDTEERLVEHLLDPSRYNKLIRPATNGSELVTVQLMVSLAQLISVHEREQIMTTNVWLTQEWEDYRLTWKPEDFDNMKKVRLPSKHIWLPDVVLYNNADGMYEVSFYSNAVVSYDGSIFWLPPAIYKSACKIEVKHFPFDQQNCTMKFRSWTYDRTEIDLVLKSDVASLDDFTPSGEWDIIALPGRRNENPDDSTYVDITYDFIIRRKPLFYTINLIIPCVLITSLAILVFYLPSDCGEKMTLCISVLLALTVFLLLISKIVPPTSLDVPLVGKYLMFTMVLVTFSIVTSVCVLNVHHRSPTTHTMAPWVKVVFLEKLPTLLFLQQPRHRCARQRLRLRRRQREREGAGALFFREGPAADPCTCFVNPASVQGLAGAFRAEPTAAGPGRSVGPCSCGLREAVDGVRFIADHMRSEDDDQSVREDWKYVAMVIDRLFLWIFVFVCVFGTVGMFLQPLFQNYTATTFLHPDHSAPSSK
α4β2 nAChR, sequence (P09483 31-630): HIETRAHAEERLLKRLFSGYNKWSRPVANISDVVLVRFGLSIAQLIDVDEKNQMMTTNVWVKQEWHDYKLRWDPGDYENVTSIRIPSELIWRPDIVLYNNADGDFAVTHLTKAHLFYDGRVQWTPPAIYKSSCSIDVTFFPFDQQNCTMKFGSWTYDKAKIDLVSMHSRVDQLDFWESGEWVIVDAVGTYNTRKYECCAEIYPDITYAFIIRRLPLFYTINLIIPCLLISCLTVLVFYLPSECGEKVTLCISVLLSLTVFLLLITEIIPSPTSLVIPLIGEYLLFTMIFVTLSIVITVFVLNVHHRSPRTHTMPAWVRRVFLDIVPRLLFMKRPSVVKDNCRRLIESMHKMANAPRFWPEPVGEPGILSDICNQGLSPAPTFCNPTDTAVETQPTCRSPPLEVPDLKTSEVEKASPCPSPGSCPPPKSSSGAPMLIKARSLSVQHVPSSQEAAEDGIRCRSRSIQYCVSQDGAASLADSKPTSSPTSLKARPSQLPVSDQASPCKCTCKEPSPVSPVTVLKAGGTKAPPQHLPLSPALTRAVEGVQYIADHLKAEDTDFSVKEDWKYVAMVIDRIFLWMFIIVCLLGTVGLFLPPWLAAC

Clc1ncc([C@H]2C[C@@H]3CC[C@H]2N3)cc1-c1ccccc1 [5a]
times higher affinity at the α4β2 nAChR than nicotine (α4β2 nAChR): 71 times | times higher affinity at the α4β2 nAChR than varenicline (α4β2 nAChR): 6 times | ED50 mg/kg tail-flick (mice [1]; (confidence limits)): 0.7 ^g (0.5–1.0) mg/kg | ED50 mg/kg hot-plate (mice [2]; (confidence limits)): 1.0 ^g (0.5–2.0) mg/kg | ED50 mg/kg hypothermia (mice [3]; (confidence limits)): 0.4 ^g (0.1–0.9) mg/kg | ED50 mg/kg spontaneous activity (mice [4]; (confidence limits)): 0.35 ^g (0.2–0.85) mg/kg

Fc1cccc(-c2cc([C@H]3C[C@@H]4CC[C@H]3N4)cnc2Cl)c1 [5c, 3′-(3-Fluorophenyl)epibatidine]
times more potent as an antagonist than varenicline in the hot-plate test (mice [5]): 5.5 times

Clc1cccc(-c2cc([C@H]3C[C@@H]4CC[C@H]3N4)cnc2Cl)c1 [5e, 3′-(3-Chlorophenyl)epibatidine]
times more potent as an antagonist than varenicline in the hot-plate test (mice [5]): 5.9 times | selectivity for α4β2 nAChR relative to α7 nAChR (α4β2 nAChR): greater than 2000 fold

Nc1cccc(-c2cc([C@H]3C[C@@H]4CC[C@H]3N4)cnc2Cl)c1 [5j, 3′-(3-Aminophenyl)epibatidine]
times weaker than epibatidine (1), tail-flick (mice [6]; ratio of ED50 values): 57 times | AD50 (µg/kg) hot-plate (mice [5]; mouse, antagonism of nicotine-induced antinociception, (confidence limits)): 26 (5–90) µg/kg | times more potent as an antagonist than varenicline in the hot-plate test (mice [5]): 18 times | times weaker than epibatidine (1), hypothermia (mice [7]): 76 times | times weaker than epibatidine (1), hot-plate (mice [8]; ratio of ED50 values): 75 times | times weaker than epibatidine (1), spontaneous activity (mice [9]): 30 times

COc1ccc(-c2cc([C@H]3C[C@@H]4CC[C@H]3N4)cnc2Cl)cc1 [5k, 3′-(4-Methoxylphenyl)epibatidine]
ED50 (mice [10]): 10 µg/kg

CN(C)c1cccc(-c2cc([C@H]3C[C@@H]4CC[C@H]3N4)cnc2Cl)c1 [5m, 3′-(3-Dimethylaminophenyl)epibatidine]
agonist activity in the tail-flick test (mice [6]; mouse): did not have agonist activity | agonist activity in the hot-plate test (mice [8]; mouse): did not have agonist activity

Clc1ccc([C@@H]2C[C@H]3CC[C@@H]2N3)cn1 [(+)-epibatidine, epibatidine]
ED50 mg/kg tail-flick (mice [1]): 0.0061 ^e mg/kg

Clc1ccc([C@@H]2C[C@H]3CC[C@@H]2N3)cn1 [(−)-epibatidine, epibatidine]
ED50 mg/kg tail-flick (mice [1]): 0.0066 ^e mg/kg

c1cnc2cc3c(cc2n1)[C@@H]1CNC[C@H]3C1 [varenicline, reference compound]
AD50 (µg/kg) tail-flick (mice [11]): 0.2 µg/kg | AD50 (µg/kg) hot-plate (mice [12]): 470 µg/kg | agonist activity in the tail-flick test (mice [1]): inactive | agonist activity in the hot-plate test (mice [2]): inactive | ED50 mg/kg hypothermia (mice [3]): 2.8 mg/kg | ED50 mg/kg spontaneous activity (mice [4]): 2.1 mg/kg
